Published values of several laboratories.
Read-out: cell growth or viability

| Structure (SMILES) | cell line | method | concentration | time | measurement | value |
| --- | --- | --- | --- | --- | --- | --- |
| CC(C)Cc1nn(C)c(=O)c2c(SCCCO)n(Cc3cnc(Cl)c4ccccc34)cc12 | Raji | MTT |  | 96 h | EC50 | 60 nM |
| Cc1ccc(C(=O)NCc2ccsc2)cc1C#Cc1cn(CCN(C)C)c2ncnc(N)c12 | 32D |  |  |  | GI50 | > 1000 nM |
| COc1ccc(-c2ccc(-c3ccc(C(=N)N)nc3)s2)cc1 | EKVX | SRB |  |  | GI50 | 1700 nM |
| COc1ccc(NC(=O)c2c(Nc3ccccc3)sc(C#N)c2NC(=O)CNc2ccc(C)cc2)cc1 | HCT-116 | SRB | 10 nM | 48 h | viability | 92.4% |
| CCc1ncn(CC(c2c[nH]c3ccc(C)cc23)c2c[nH]c3ccc(C)cc23)c1C(=O)OC | DH82 | MTS | 20 µM | 24 h | inhibition | 6.1% |
| CC(C)Cc1nn(C)c(=O)c2c(SCCCO)n(Cc3ccc(NCCCCCN)nc3)cc12 | Raji | MTT |  | 96 h | EC50 | 520 nM |
| Cn1nnc2c(C(N)=O)ncn2c1=O | AGS |  |  |  | EC50 | 310000 nM |
| Cc1ccc(C(=O)NCc2ccsc2)cc1C#Cc1cn(C2CCC2)c2ncnc(N)c12 | 32D |  |  |  | GI50 | > 1000 nM |
| COc1ccc2occ(/C=C/c3ccc(O)cc3)c(=O)c2c1 | HSC-2 | MTT |  | 23 h | CC50 | < 390 nM |
| CC(C)Cc1nn(C)c(=O)c2c(SCCCO)n(Cc3cc(NCCCCCN)nc4ccccc34)cc12 | Raji | MTT |  | 96 h | EC50 | 55 nM |
| Cc1cccc2cc(CNCC3(N4CCCC4)COC3)cnc12 | U-87 MG |  | 30 µM | 48 h | viability | 97.7% |
| COc1ccc(NCC(=O)Nc2c(C#N)sc(Nc3ccccc3)c2C(=O)Nc2ccc(OC)cc2)cc1 | HCT-116 | SRB | 1 nM | 48 h | viability | 99.5% |
| CC#CC(=O)N1CC[C@@H](n2cc(-c3ccc(Oc4c(F)cccc4F)cc3)c3c(N)n[nH]c(=O)c32)C1 | DOHH-2 | ATP luminescence |  | 72 h | GI50 | 8580 nM |
| COc1ccc(NC(=O)c2c(Nc3ccccc3)sc(C(=O)NN=Cc3ccccc3)c2NC(C)=O)cc1 | HCT-116 | SRB | 1 µM | 48 h | viability | 77.3% |
| C[C@@H]1[C@H](O)[C@@H](C)/C=C/C=C/C=C/C=C/C=C/C=C/C=C/[C@H](O[C@@H]2O[C@H](C)[C@@H](O)[C@H](N)[C@@H]2O)C[C@@H]2O[C@](O)(C[C@@H](O)C[C@@H](O)[C@H](O)CC[C@@H](O)C[C@@H](O)CC(=O)O[C@H]1C)C[C@H](O)[C@H]2C(=O)O | DH82 | MTS | 200 µM | 72 h | inhibition | 42% |
| COc1ccc(NC(=O)c2c(Nc3ccccc3)sc(C(=O)NN=Cc3ccc(Cl)cc3)c2NC(C)=O)cc1 | HCT-116 | SRB | 10 µM | 48 h | viability | 61.3% |
| CCOC(=O)c1c(C)ncn1CC(c1cn(C)c2ccc([N+](=O)[O-])cc12)c1cn(C)c2ccc([N+](=O)[O-])cc12 | DH82 | MTS | 20 µM | 24 h | inhibition | 20.5% |
| COc1ccc(/C=C/c2coc3ccc(OC)cc3c2=O)cc1 | HSC-2 | MTT |  | 23 h | CC50 | 2600 nM |
| COc1cccc(Oc2ccccc2NC(=O)CNC(=O)c2cccc3ccccc23)c1 | EKVX | SRB |  | 48 h | GI50 | 1290 nM |
| COc1ccc(-c2ccc(-c3ccc(C(=N)N)nc3)s2)cc1Cl | EKVX | SRB |  |  | GI50 | 1790 nM |
| COc1ccc(C=NNC(=O)c2sc(Nc3ccccc3)c(C(=O)Nc3ccc(OC)cc3)c2NC(C)=O)cc1 | HCT-116 | SRB | 0.1 µM | 48 h | viability | 72.5% |
| Cc1ccc(C(=O)NCc2ccsc2)cc1C#Cc1cn(C2CCCC2)c2ncnc(N)c12 | 32D |  |  |  | GI50 | > 1000 nM |
| COc1ccc(NC(=O)c2c(Nc3ccccc3)sc(C#N)c2NC(=O)CNc2ccccc2Cl)cc1 | HCT-116 | SRB | 10 nM | 48 h | viability | 87.7% |
| Clc1ccccc1-c1ccc(CNCC2(N3CCCC3)COC2)o1 | U-87 MG |  | 30 µM | 48 h | viability | 63.6% |
| COc1ccc(NC(=O)c2c(Nc3ccccc3)sc(C#N)c2NC(=O)CNc2ccccc2[N+](=O)[O-])cc1 | HCT-116 | SRB | 10 µM | 48 h | viability | 72.7% |
| Cc1ccc(C(=O)NCc2ccsc2)cc1C#Cc1cn(C)c2ncnc(N)c12 | 32D |  |  |  | GI50 | 106 nM |
| COc1ccc(NC(=O)c2c(Nc3ccccc3)sc(C(=O)NN=Cc3ccc(C)cc3)c2NC(C)=O)cc1 | HCT-116 | SRB | 10 nM | 48 h | viability | 90.2% |
| COc1ccc2occ(/C=C/c3cc(OC)c(OC)c(OC)c3)c(=O)c2c1 | HSC-2 | MTT |  | 7 h | CC50 | 20000 nM |
